Experimental findings from paper PMC6338520 (Cell chemical biology, 2018) are described below.

For series [1], the system named is PC3 cell lysate. The experiment in a line: QStE hydrolysis in PC3 cell lysate with inhibitors. The class given is biochemical, human. The note with it: lysate 20 μg, inhibitor 10 μM, 30 min on ice, QStE 5 μM; three replicates.
In series [2] the test system is mouse liver lysates. The experiment in a line: Substrate hydrolysis in mouse liver homogenate with or without Palmostatin B. The note with it: lysate 20 μg; for substrate processing by mouse liver lysates: substrate 5 μM. In kind it is biochemical. A digest of the protocol: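 Liver from 14-week-old virgin female C57BL/6 mice, washed twice in cold PBS, minced, sonicated in cold PBS, clarified, protein quantified by BCA. Homogenate (20 μg) preincubated with DMSO or Palmostatin B (10 μM) for 30 min on ice, then fluorogenic thioester substrate or colorimetric esterase substrate 4-NPO added (5 μM). Hydrolysis plotted.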

Series [3] concerns T. gondii lysates. As to the kind of experiment: In situ depalmitoylase activity in T. gondii lysates. The note with it: ASC20KRNT 2.5 μM, Ku80 T. gondii lysate 5 μg, inhibitor 10 μM. In kind it is biochemical, Toxoplasma gondii.
For series [4], the target named is TgPPT1 (Toxoplasma gondii, UniProt S4UG63). The experiment in a line: Steady-state kinetics of fluorogenic substrate hydrolysis by recombinant TgPPT1. The class given is biochemical. The note with it: QStE 10 μM, TgPPT1 100 nM.
The target of series [5] is HsAPT1 (Homo sapiens, UniProt O75608). The experiment in a line: Steady-state kinetics of fluorogenic substrate hydrolysis by recombinant HsAPT1. The class given is biochemical. The note with it: QStE 10 μM, HsAPT1 50 nM.
For series [6], the system named is HsAPT1, HsAPT2 and TgPPT1. The experiment in a line: Steady-state kinetics, statement made for all three depalmitoylases together. In kind it is biochemical. The note with it: all three enzymes.
Series [7] deals with phospholipase A2 (PLA2) (Sus scrofa, UniProt P00592). The experiment in a line: QStE hydrolysis by recombinant PLA2. In kind it is biochemical. The note with it: QStE 10 μM, PLA2 500 nM.
Series [8] deals with T1, monoacylglycerol lipase (MGLL) (Homo sapiens, UniProt Q99685).
T1 sequence (Q99685 1-303): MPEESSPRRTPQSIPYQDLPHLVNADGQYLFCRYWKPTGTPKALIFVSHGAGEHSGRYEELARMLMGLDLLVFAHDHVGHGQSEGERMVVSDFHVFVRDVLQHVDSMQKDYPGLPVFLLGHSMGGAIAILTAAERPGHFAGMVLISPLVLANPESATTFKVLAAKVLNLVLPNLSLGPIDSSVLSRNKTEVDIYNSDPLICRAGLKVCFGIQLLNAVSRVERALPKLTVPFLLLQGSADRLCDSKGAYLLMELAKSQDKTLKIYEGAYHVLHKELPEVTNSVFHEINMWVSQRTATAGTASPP
The experiment in a line: QStE hydrolysis by recombinant MGLL. In kind it is biochemical. The note with it: QStE 10 μM, MGLL 500 nM.

The nature of series [9]: Solubility of the quenched substrates in buffer. In kind it is physicochemical. The note with it: method not described.

Structures are written as SMILES.

Sequence of HsAPT1 (O75608 whole entry): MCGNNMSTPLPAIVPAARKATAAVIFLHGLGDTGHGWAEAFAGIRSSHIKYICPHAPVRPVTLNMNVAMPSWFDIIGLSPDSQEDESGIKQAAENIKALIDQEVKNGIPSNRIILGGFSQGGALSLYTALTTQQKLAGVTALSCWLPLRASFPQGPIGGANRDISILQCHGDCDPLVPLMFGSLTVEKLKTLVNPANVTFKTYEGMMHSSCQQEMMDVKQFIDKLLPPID
Sequence of phospholipase A2 (PLA2) (P00592 23-146): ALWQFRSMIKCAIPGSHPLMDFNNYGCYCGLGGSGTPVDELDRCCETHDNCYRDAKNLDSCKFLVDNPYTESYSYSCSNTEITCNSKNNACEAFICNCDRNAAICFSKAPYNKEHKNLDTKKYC

Turning to `COc1ccc(N2CCN(C(=O)c3cc4c(s3)-c3ccccc3S(=O)(=O)C4)CC2)cc1` [ML349], the “effect of inhibitor on QStE processing in PC3 cell lysate” value in [1] is on record as “only minor reductions”.
On to `CCCCCCCCCC[C@@H]1C(=O)O[C@H]1CCc1ccc(OC)c(OC)c1` [PalmB, Palmostatin B], for which the “effect of inhibitor on 4-NPO processing in mouse liver lysates” value in series [2] (inhibitor 10 μM, 30 min on ice, 4-NPO 5 μM) is on record as “only slightly reduced”. The “effect of inhibitor on QStE processing in mouse liver lysates” value in [2] (inhibitor 10 μM, 30 min on ice, QStE 5 μM) was “completely blocked”. For the same compound, the “effect of inhibitor on QStE processing in PC3 cell lysate” value in series [1] is “completely block”. Also, the “effect of inhibitor on activity in T. gondii lysate” value in series [3] is recorded as “completely abolished”.
`O=C(CN1CCN(C(=O)c2ccco2)CC1)Nc1cc(C(F)(F)F)ccc1Cl` [ML348]: the “effect of inhibitor on QStE processing in PC3 cell lysate” value in series [1] is given as “only minor reductions”.
Take `CCCCCCCCCCCCCCCCS(=O)(=O)F` [HDSF, hexadecylsulfonyl fluoride]: the “effect of inhibitor on QStE processing in PC3 cell lysate” value in series [1] is given as “only minor reductions”.
`CN(C)c1ccc(/N=N/c2ccc(C(=O)NCCCn3cc(CCCCCCCCCCCCCCCC(=O)SC[C@H](NC(=O)c4cc5ccc(O)cc5oc4=O)C(=O)N4CCOCC4)nn3)cc2)cc1` [QStE, (R)-S-(2-(7-hydroxy-2-oxo-2H-chromene-3-carboxamido)-3-morpholino-3-oxopropyl) (E)-16-(1-(3-(4-((4-(dimethylamino)phenyl)diazenyl)benzamido)propyl)-1H-1,2,3-triazol-4-yl)hexadecanethioate]: the “QStE hydrolysis by TgPPT1, specificity panel” value in series [4] is given as “readily hydrolyzed”. For the same compound, in series [5], the “QStE hydrolysis by APT1, specificity panel” value is “readily hydrolyzed”. Also, the “catalytic efficiency for QStE compared to QSE, times greater” value in series [6] is 10-30 times. In series [7], the “QStE hydrolysis by PLA2” value is recorded as “not hydrolyzed”. For the same compound, in series [8], the “QStE hydrolysis by MGLL” value is “not hydrolyzed”. In addition, in series [2], the “substrate processing by mouse liver lysates” value is listed as “robust processing”. For the same compound, the “soluble in aqueous buffer at concentrations up to” value in [9] (aqueous buffer) is reported as “up to 100 μM”. Besides, the “soluble in detergent supplemented buffer at concentrations up to” value in series [9] (buffer with CHAPS, 10 mM) was “up to 500 μM”.
Consider `CCCCCCCC(=O)Oc1ccc([N+](=O)[O-])cc1` [4-NPO, 4-nitrophenyl octanoate], for which the “substrate processing by mouse liver lysates” value in series [2] is given as “more effectively processed”.
For `O=S(=O)(F)Cc1ccccc1` [PMSF, phenylmethylsulfonyl fluoride], the “effect of inhibitor on QStE processing in PC3 cell lysate” value in series [1] is reported as “did not reduce”.
